High-throughput results from PubChem.
An excerpt weighted towards active compounds, which were near 1.9% of everything screened.
SR-BI HDL uptake: inhibitors of SR-BI mediated HDL lipid uptake, primary screen, ldlA[mSR-BI] cells, fluorescence, single point; Scavenger receptor class B member 1 (Mus musculus), Q61009; ldlA[mSR-BI] CHO cells, DiI-HDL uptake fluorescence, 3 h; inhibition, % at 12.5 µM; actives 0.96% (n = 320,000);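 active = mean replicate inhibition of at least 70% and a set share of replicates each scoring 70 or more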;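 note: 0% = median of neutral control wells and 100% = median of positive control wells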
Rin1 Abl inh: inhibitors of Rin1-Abl protein binding, primary screen, biochemical, TR-FRET; actives 0.4% (n = 360,000); inhibition, % at 7.35 µM; in the data active = inhibition above about 5%, passing the limit was not always enough
GRK2 inh: compounds blocking aptamer binding on GRK2 – biochemical, human GRK2, bead flow cytometry, HTS, primary screen; Beta-adrenergic receptor kinase 1 (Homo sapiens), P25098; FAM-aptamer displacement from GRK2; inhibition of aptamer binding, % at 10 µM; actives 0.59% (n = 330,000);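 active = inhibition of aptamer binding above 40%, roughly 3 SD of noise, on plates passing a quality check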;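 note: median bead fluorescence of bound FAM aptamer so fluorescent compounds give negative values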
SR-BI DiI-HDL act: activators of SR-BI mediated DiI-HDL uptake, primary screen, ldlA[mSR-BI] CHO cells, DiI fluorescence. 3 h; 100 = double the neutral-control signal. activation, % at 12.5 µM. actives 0.096% (n = 320,000). AID 504775, 2011;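 active = mean replicate activation of at least 60% and every replicate at or above 60%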;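 note: 0% = median plate neutral-control signal and 100% = twice that signal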
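Material: SR-BI-overexpressing, LDLR-lacking CHO cells; schedule: compound exposure 3 h, 37 °C; reagent: DiI-labelled HDL at 10 µg/mL final; technique: bottom-read fluorescence, 550/595 nm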
GRK2 CP1: GRK2 aptamer-displacing inhibitors, retest, confirmation, biochemical, cherry pick 1, bead flow cytometry | shares compounds with GRK2 inh | bead-bound GRK2, FAM-aptamer displacement | aptamer displacement, % at 10 µM | actives 4% (n = 2,000);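 active = aptamer displacement above 40%, near three times the noise of non-fluorescent compounds, on plates passing quality checks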;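 note: negative values mostly reflect intrinsic compound fluorescence rather than true enhancement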
Aptamer quench SP: quenches fluorescent RNA aptamer, GRK2 hit artifact. shares compounds with GRK2 inh. Carboxyfluorescein RNA aptamer on beads, flow cytometry quenching; stronger effect = lower value. fluorescence response (% of DMSO), % at 10 µM. 2,000 tested, under 10 active. AID 504580;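 active = compounds that quench the bead-bound fluorescent RNA probe, cutting fluorescence to under half of the solvent control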;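 note: counterscreen run without GRK2 so only probe quenching by compound is measured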
An asterisk follows results filed as active.

`COc1ccccc1CNC(=O)COc1ccccc1OC` gave SR-BI HDL uptake 0, Rin1 Abl inh 0, GRK2 inh 0 and SR-BI DiI-HDL act 0.
Screening CCN(CC)CCNC(=O)c1cc2c(-c3ccc(Cl)cc3)nn(C)c2s1 returned SR-BI HDL uptake 69, Rin1 Abl inh -6, GRK2 inh 0 and SR-BI DiI-HDL act -69.
`Cc1cccc(C(=O)N2CCN(c3ccc(C(F)(F)F)cn3)CC2)c1C` gave SR-BI HDL uptake -7, Rin1 Abl inh 0, GRK2 inh 1, SR-BI DiI-HDL act 7, GRK2 CP1 -13 and Aptamer quench SP 100.
`COc1cc(OC)cc(-c2noc(-c3csc([C@@H]4C[C@H](O)[C@@H](CO)O4)n3)n2)c1` gave Rin1 Abl inh -4.
COc1ccc(OC)c(NC(=O)COC(=O)CN2C(=O)NC3(CCCC3)C2=O)c1 was read as SR-BI HDL uptake -25, Rin1 Abl inh 2, GRK2 inh 0 and SR-BI DiI-HDL act 25.
Cn1c2ccccc2c2cc(C(=O)OCC(=O)N3CC(=O)Nc4ccccc43)sc21 was read as SR-BI HDL uptake 47, Rin1 Abl inh 0, GRK2 inh 40, SR-BI DiI-HDL act -47, GRK2 CP1 4 and Aptamer quench SP 105.
Brc1ccc2nc(C3CCCCC3)c(Cc3ccsc3)n2c1 was read as Rin1 Abl inh -2.
O=c1sc2ccccc2n1Cc1ccccc1 was read as SR-BI HDL uptake 0, Rin1 Abl inh 0, GRK2 inh 85*, SR-BI DiI-HDL act 0, GRK2 CP1 -1 and Aptamer quench SP 95.
Screening CC1=C(C(=O)N(C(C)C)C(C)C)CC(CC(=O)NCc2ccco2)C(=O)N1Cc1ccc(C(C)(C)C)cc1 (centres undefined) returned Rin1 Abl inh 4.
Screening Cc1nnc(SCc2ccc(CC(=O)O)cc2)o1 returned SR-BI HDL uptake -39, Rin1 Abl inh 1, GRK2 inh 54*, SR-BI DiI-HDL act 39, GRK2 CP1 3 and Aptamer quench SP 102.
`CC(=O)c1cccc(Nc2ccc(-c3ccccc3F)nn2)c1` gave SR-BI HDL uptake 11, Rin1 Abl inh -5, GRK2 inh 1, SR-BI DiI-HDL act -11, GRK2 CP1 0 and Aptamer quench SP 102.
For COc1ncnc2c1ncn2CCCN(C)CCc1ccccn1 the results were Rin1 Abl inh -3.
COc1ccc(CN2CCN(C(C)C)C(CCO)C2)cc1Cn1cncn1 (centres undefined) was read as SR-BI HDL uptake -15, Rin1 Abl inh 0, GRK2 inh 46*, SR-BI DiI-HDL act 15, GRK2 CP1 -3 and Aptamer quench SP 98.
`Cc1oc2c(c(C)cc3oc(=O)c(CC(=O)NCCCO)c(C)c32)c1C` gave SR-BI HDL uptake 0, Rin1 Abl inh -5, GRK2 inh 2 and SR-BI DiI-HDL act 0.
Screening COc1ccc(CN2CCC(n3nccc3NC(=O)C3CC3)CC2)cc1O returned SR-BI HDL uptake -16, Rin1 Abl inh 1, GRK2 inh 0 and SR-BI DiI-HDL act 16.
For CC(C)CNC(=S)N1CCN(c2nc3ccccc3s2)CC1 the results were SR-BI HDL uptake 12, Rin1 Abl inh -2, GRK2 inh 42*, SR-BI DiI-HDL act -12, GRK2 CP1 0 and Aptamer quench SP 98.
`COCCNC(=O)C1(C)Cc2c(-c3ccc(N(C)C)cc3)ccnc2O1` (centres undefined) gave Rin1 Abl inh 0.
